Test results published in ChEMBL document CHEMBL1131409, “Human telomerase inhibition by regioisomeric disubstituted amidoanthracene-9,10-diones” (J Med Chem, 1998).

Columns and labels:
[1] = target: Telomerase reverse transcriptase (Homo sapiens, UniProt O14746); test: Inhibitory activity of telomerase was measured using the TRAP assay.
How it was run: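 Cell-free modified TRAP with extracts from exponentially growing A2780 ovarian carcinoma cells. 0.04 μg protein was incubated with TS primer, dNTPs (50 μM each) and [α-32P]dCTP in TRAP buffer (pH 8.3, 68 mM KCl) ± agent, up to 50 μM final, for 20 min at 25 °C. Then 80 °C for 5 min, CX primer plus Taq, 31 PCR cycles. Products read by gel phosphorimaging/autoradiography or filter scintillation counting. IC50 taken as 50% inhibition relative to controls.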

A2780 = test: In vitro cytotoxicity against A2780 ovarian cells using the sulforhodamine B(SRB) assay.; type: functional, cell-based; details: Homo sapiens
How it was run: (§1)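 SRB growth assay. 3000–6000 cells were seeded and attached overnight. Agents were dissolved at 500 μM in water and added in quadruplicate at final 0.05, 0.25, 1, 5 and 25 μM. After 96 h, cells were fixed with cold 10% TCA and stained with 0.4% SRB. A540 was expressed as percent of untreated control and the 50% growth-inhibitory concentration was derived.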

CH1 = test: In vitro cytotoxicity against CH1 ovarian cells using the sulforhodamine B(SRB) assay.; type: functional, cell-based; details: Homo sapiens; how it was run: as §1
SK-OV-3 = test: In vitro cytotoxicity against SKOV-3 ovarian cells using the sulforhodamine B(SRB) assay.; type: functional, cell-based; details: Homo sapiens; how it was run: as §1

Chain of Telomerase reverse transcriptase (O14746 whole entry): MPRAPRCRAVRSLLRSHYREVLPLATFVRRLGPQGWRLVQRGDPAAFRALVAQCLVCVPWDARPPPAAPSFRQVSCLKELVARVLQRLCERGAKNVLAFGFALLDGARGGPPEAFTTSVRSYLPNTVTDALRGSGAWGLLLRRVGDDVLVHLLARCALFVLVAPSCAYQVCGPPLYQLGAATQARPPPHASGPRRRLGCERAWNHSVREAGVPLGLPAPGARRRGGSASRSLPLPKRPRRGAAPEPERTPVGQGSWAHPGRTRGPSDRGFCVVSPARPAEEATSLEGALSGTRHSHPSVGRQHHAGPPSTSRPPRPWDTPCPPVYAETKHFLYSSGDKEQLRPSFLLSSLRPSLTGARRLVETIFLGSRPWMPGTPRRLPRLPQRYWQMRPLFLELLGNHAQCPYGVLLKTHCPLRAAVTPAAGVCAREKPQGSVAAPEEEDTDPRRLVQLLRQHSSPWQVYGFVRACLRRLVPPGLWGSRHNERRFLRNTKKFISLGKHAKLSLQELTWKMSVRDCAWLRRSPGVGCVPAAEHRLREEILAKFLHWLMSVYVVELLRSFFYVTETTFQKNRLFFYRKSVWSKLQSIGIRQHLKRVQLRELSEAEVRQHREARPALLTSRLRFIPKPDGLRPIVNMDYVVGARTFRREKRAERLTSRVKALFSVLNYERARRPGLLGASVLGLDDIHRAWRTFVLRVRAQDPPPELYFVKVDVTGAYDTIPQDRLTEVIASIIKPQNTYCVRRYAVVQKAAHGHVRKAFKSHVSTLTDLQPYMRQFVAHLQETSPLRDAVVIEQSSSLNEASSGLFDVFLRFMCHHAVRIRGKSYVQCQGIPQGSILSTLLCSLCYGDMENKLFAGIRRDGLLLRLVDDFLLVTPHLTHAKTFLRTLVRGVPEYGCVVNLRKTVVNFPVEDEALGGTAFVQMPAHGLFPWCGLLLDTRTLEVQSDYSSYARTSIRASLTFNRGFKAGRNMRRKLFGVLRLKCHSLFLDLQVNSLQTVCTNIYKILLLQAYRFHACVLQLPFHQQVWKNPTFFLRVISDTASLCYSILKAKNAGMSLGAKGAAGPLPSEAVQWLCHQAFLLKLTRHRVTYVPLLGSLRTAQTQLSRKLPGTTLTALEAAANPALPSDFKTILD

| Compound | IC50 [1] [µM] | IC50 (A2780) [µM] | IC50 (CH1) [µM] | IC50 (SK-OV-3) [µM] |
| --- | --- | --- | --- | --- |
| C[N+](C)(C)CCC(=O)Nc1ccc(NC(=O)CC[N+](C)(C)C)c2c1C(=O)c1ccccc1C2=O | 7 | – | – | – |
| CCN(CC)CCC(=O)Nc1ccc(NC(=O)CCN(CC)CC)c2c1C(=O)c1ccccc1C2=O | – | 0.2 | 0.26 | 1.4 |
| C[N+]1(CCC(=O)Nc2cccc3c2C(=O)c2cccc(NC(=O)CC[N+]4(C)CCOCC4)c2C3=O)CCOCC1 | 13.2 | 1.9 | 1.8 | 2.9 |
| C[N+]1(CCC(=O)Nc2ccc(NC(=O)CC[N+]3(C)CCCC3)c3c2C(=O)c2ccccc2C3=O)CCCC1 | 5 | 1.5 | 4.5 | 37 |
| O=C(CCN1CCCC1)Nc1cccc2c1C(=O)c1cccc(NC(=O)CCN3CCCC3)c1C2=O | – | 0.32 | 0.36 | 0.53 |
| C[N+]1(CCC(=O)Nc2ccc3c(c2)C(=O)c2ccc(NC(=O)CC[N+]4(C)CCCC4)cc2C3=O)CCCC1 | – | 0.56 | 1.35 | 2 |
| O=C(CCN1CCOCC1)Nc1cccc2c1C(=O)c1c(NC(=O)CCN3CCOCC3)cccc1C2=O | > 50 | > 25 | 21.5 | > 25 |
| C[N+]1(CCC(=O)Nc2cccc3c2C(=O)c2c(NC(=O)CC[N+]4(C)CCCC4)cccc2C3=O)CCCC1 | 8.2 | 0.6 | 1.68 | 5 |
| CC[N+](C)(CC)CCC(=O)Nc1ccc(NC(=O)CC[N+](C)(CC)CC)c2c1C(=O)c1ccccc1C2=O | 3.1 | 4.25 | 6.3 | > 25 |
| C[N+]1(CCC(=O)Nc2cccc3c2C(=O)c2cccc(NC(=O)CC[N+]4(C)CCCCC4)c2C3=O)CCCCC1 | 8.6 | 2 | 2.1 | 8.3 |
| O=C(CCN1CCCCC1)Nc1cccc2c1C(=O)c1c(NC(=O)CCN3CCCCC3)cccc1C2=O | 3.7 | 0.54 | 1.95 | 2.35 |
| O=C(CCN1CCOCC1)Nc1cccc2c1C(=O)c1cccc(NC(=O)CCN3CCOCC3)c1C2=O | > 50 | > 25 | > 25 | > 25 |
| C[N+]1(CCC(=O)Nc2cccc3c2C(=O)c2c(NC(=O)CC[N+]4(C)CCOCC4)cccc2C3=O)CCOCC1 | 10 | 0.51 | 0.58 | 2.6 |
| CCN(CC)CCC(=O)Nc1cccc2c1C(=O)c1cccc(NC(=O)CCN(CC)CC)c1C2=O | 2.7 | 0.32 | 0.32 | 0.62 |
| C[N+](C)(C)CCC(=O)Nc1ccc2c(c1)C(=O)c1cc(NC(=O)CC[N+](C)(C)C)ccc1C2=O | 14.5 | 0.44 | 1.3 | 4 |
| O=C(CCN1CCCC1)Nc1ccc2c(c1)C(=O)c1cc(NC(=O)CCN3CCCC3)ccc1C2=O | 2 | 1.2 | 1.8 | 2.3 |
| O=C(CCN1CCCCC1)Nc1cccc2c1C(=O)c1cccc(NC(=O)CCN3CCCCC3)c1C2=O | 2.3 | 0.435 | 0.42 | 0.82 |
| CN(C)CCC(=O)Nc1cccc2c1C(=O)c1c(NC(=O)CCN(C)C)cccc1C2=O | 6.4 | 0.33 | 1.35 | 1.65 |
| C[N+]1(CCC(=O)Nc2ccc3c(c2)C(=O)c2cc(NC(=O)CC[N+]4(C)CCOCC4)ccc2C3=O)CCOCC1 | 16.5 | 0.52 | 1.1 | 2.95 |
| CC[N+](C)(CC)CCC(=O)Nc1cccc2c1C(=O)c1c(NC(=O)CC[N+](C)(CC)CC)cccc1C2=O | 7.5 | 0.55 | 1.65 | 4.6 |
| C[N+](C)(C)CCC(=O)Nc1cccc2c1C(=O)c1cccc(NC(=O)CC[N+](C)(C)C)c1C2=O | 13.2 | 1.7 | 1.75 | 5.8 |

| Compound | IC50 [1] [µM] | IC50 (A2780) [µM] | IC50 (CH1) [µM] | IC50 (SK-OV-3) [µM] |
| --- | --- | --- | --- | --- |
| CCN(CC)CCC(=O)Nc1cccc2c1C(=O)c1c(NC(=O)CCN(CC)CC)cccc1C2=O | 4.2 | 0.64 | 5.3 | 5.2 |
| CC[N+](C)(CC)CCC(=O)Nc1ccc2c(c1)C(=O)c1ccc(NC(=O)CC[N+](C)(CC)CC)cc1C2=O | – | 2.1 | 1.9 | 6.4 |
| C[N+]1(CCC(=O)Nc2ccc3c(c2)C(=O)c2cc(NC(=O)CC[N+]4(C)CCCC4)ccc2C3=O)CCCC1 | 16 | 0.48 | 1.6 | 4.7 |
| C[N+]1(CCC(=O)Nc2ccc3c(c2)C(=O)c2cc(NC(=O)CC[N+]4(C)CCCCC4)ccc2C3=O)CCCCC1 | 7.8 | 0.18 | 1.05 | 2.2 |
| O=C(CCN1CCOCC1)Nc1ccc2c(c1)C(=O)c1ccc(NC(=O)CCN3CCOCC3)cc1C2=O | – | > 25 | 14 | > 25 |
| C[N+]1(CCC(=O)Nc2cccc3c2C(=O)c2c(NC(=O)CC[N+]4(C)CCCCC4)cccc2C3=O)CCCCC1 | 7.8 | 0.52 | 1.12 | 4.6 |
| O=C(CCN1CCCC1)Nc1ccc2c(c1)C(=O)c1ccc(NC(=O)CCN3CCCC3)cc1C2=O | 1.8 | 39 | 49 | 38 |
| C[N+]1(CCC(=O)Nc2cccc3c2C(=O)c2cccc(NC(=O)CC[N+]4(C)CCCC4)c2C3=O)CCCC1 | 8.8 | 2.2 | 2.25 | 10 |
| CC[N+](C)(CC)CCC(=O)Nc1cccc2c1C(=O)c1cccc(NC(=O)CC[N+](C)(CC)CC)c1C2=O | 16.8 | 1.9 | 2.05 | 10 |
| O=C(CCN1CCCC1)Nc1ccc(NC(=O)CCN2CCCC2)c2c1C(=O)c1ccccc1C2=O | – | 0.0025 | 0.019 | 0.39 |
| CCN(CC)CCC(=O)Nc1ccc2c(c1)C(=O)c1ccc(NC(=O)CCN(CC)CC)cc1C2=O | 3.5 | 2.35 | 3.15 | 3.15 |
| CN(C)CCC(=O)Nc1cccc2c1C(=O)c1cccc(NC(=O)CCN(C)C)c1C2=O | 1.3 | 0.35 | 0.37 | 0.62 |
| C[N+](C)(C)CCC(=O)Nc1cccc2c1C(=O)c1c(NC(=O)CC[N+](C)(C)C)cccc1C2=O | 4.4 | 0.53 | 1.4 | 2.2 |
| CC[N+](C)(CC)CCC(=O)Nc1ccc2c(c1)C(=O)c1cc(NC(=O)CC[N+](C)(CC)CC)ccc1C2=O | > 20 | 0.33 | 1.13 | 2 |
| O=C(CCN1CCCC1)Nc1cccc2c1C(=O)c1c(NC(=O)CCN3CCCC3)cccc1C2=O | – | 0.295 | 1.28 | 1.2 |
| CN(C)CCC(=O)Nc1ccc2c(c1)C(=O)c1ccc(NC(=O)CCN(C)C)cc1C2=O | 4.1 | – | – | – |
| O=C(CCN1CCCCC1)Nc1ccc2c(c1)C(=O)c1cc(NC(=O)CCN3CCCCC3)ccc1C2=O | 3.1 | 0.48 | 3.15 | 3.7 |
| CN(C)CCC(=O)Nc1ccc2c(c1)C(=O)c1cc(NC(=O)CCN(C)C)ccc1C2=O | 4.7 | 2.1 | 4.4 | 4.15 |
| CCN(CC)CCC(=O)Nc1ccc2c(c1)C(=O)c1cc(NC(=O)CCN(CC)CC)ccc1C2=O | 4.3 | 2.1 | 4.6 | 7.2 |
| O=C(CCN1CCOCC1)Nc1ccc2c(c1)C(=O)c1cc(NC(=O)CCN3CCOCC3)ccc1C2=O | > 50 | 5.3 | 7.5 | > 100 |
